According to ChEMBL document CHEMBL4715800, “Synthesis and Antiviral Evaluation of Octadecyloxyethyl Benzyl 9-[(2-Phosphonomethoxy)ethyl]guanine (ODE-Bn-PMEG), a Potent Inhibitor of Transient HPV DNA Amplification” (J Med Chem, 2016):

How the values were obtained:
[1] = Drug uptake in HFF cells at 1 uM incubated for 1 to 48 hrs using [14C]-labelled compound by liquid scintillation counting; assay type: ADME, cell-based; details: human, time 1-48 hrs
Method in brief: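 HFF cells exposed to 1 μM [14C]-labelled compound for 1 to 48 h. Cell-associated radioactivity measured in duplicate to assess uptake.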

[2] = Drug level in HFF cells treated with 1 uM [14C]-labelled ODE-Bn-PMEG assessed as compound levels incubated for 48 hrs by liquid scintillation counting; assay type: ADME, cell-based; details: human
[3] = Stability in MEM supplemented with either normal or heat inactivated 10% FBS assessed as compound remaining at 37 degC after 38 days by reverse phase HPLC analysis; details: time 38.0 day
Method in brief: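 Compound incubated at 37 °C in MEM with 10% FBS, either normal or heat-inactivated. After 38 days, analysed by reverse-phase HPLC on a polar RP column with a water/methanol gradient at 0.8 mL/min. Remaining parent and monoester degradation product quantified as peak area.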

[4] = Drug metabolism in HFF cells assessed as PMEGpp levels at 1 uM measured for 14 days using [14C]-labelled compound by liquid scintillation counting; assay type: ADME, cell-based; details: human, 336 h, TDE = time-dependent effect, time 14 day
Method in brief: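 After 48 h exposure to 1 μM [14C]-labelled compound, drug removed from HFF cells. Persistence of intracellular PMEGpp followed over time; average of two separate determinations.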

[5] = Drug metabolism in HFF cells assessed as PMEGp levels at 1 uM incubated for 48 hrs using [14C]-labelled compound by liquid scintillation counting; assay type: ADME, cell-based; details: human
Method in brief: (§1)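 HFF cells exposed for 48 h to 1 μM [14C]-labelled compound, then drug removed. Intracellular PMEG, PMEGp and PMEGpp measured. Values are the average of two separate determinations.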

[6] = Drug metabolism in HFF cells assessed as PMEG levels at 1 uM incubated for 48 hrs using [14C]-labelled compound by liquid scintillation counting; assay type: ADME, cell-based; details: human; method in brief: as §1
[7] = Inhibition of HSV2 replication in HFF cells incubated for 7 days; assay type: functional, cell-based, Human alphaherpesvirus 2; details: Human alphaherpesvirus 2, HFF, 168 h
[8] = Selectivity index, ratio of CC50 for HEK293 cells to EC50 for inhibition of HPV-16 DNA amplification in HEK293 cells
Method in brief: (§2)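 Ratio CC50/EC50 in HEK-293 cells. CC50 is by CellTiter-Glo. EC50 is by qPCR of HPV-11 or HPV-16 ori-plasmid amplification in cells cotransfected with type-matched E1/E2 expression vectors.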

[9] = Inhibition of HIV1 92US727 replication in PHA-P-stimulated human PBMCs incubated for 7 days by reverse transcriptase activity based assay; assay type: functional, cell-based, Human immunodeficiency virus 1, PBMC; details: Human immunodeficiency virus 1, 92US727, PBMC, 168 h
Method in brief: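 Human PBMCs infected with a clinical HIV-1 isolate, with AZT as the positive control. Results are the mean of three replicates.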

[10] = Inhibition of HPV-16 DNA amplification in HEK293 cells incubated for 48 hrs by qPCR analysis; assay type: functional, cell-based, Human papillomavirus 16
Method in brief: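 HEK-293 cells cotransfected with an HPV-16 origin-containing plasmid and HPV-16 E1 and E2 expression vectors, then treated with drug dilutions and incubated. Ori-plasmid amplification quantified by real-time qPCR; EC50 calculated from at least three independent experiments.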

[11] = Inhibition of HPV-11 DNA amplification in C-33-A cells incubated for 48 hrs by luciferase reporter gene assay; assay type: functional, cell-based, human papillomavirus 11
Method in brief: (§3)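 HPV-negative cervical cancer C33A cells transiently transfected with type-matched HPV-11, -16 or -18 E1 and E2 expression vectors plus an ori-plasmid carrying a NanoLuc reporter. After drug dilutions and incubation, ori-plasmid replication is read as the rise in luciferase activity and EC50 is determined. Cytotoxicity (CC50) is measured in C33A cells by CellTiter-Glo.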

[12] = Selectivity index, ratio of CC50 for human PBMC to EC50 for inhibition of HIV1 92US727 replication in PHA-P-stimulated human PBMCs; assay type: toxicity; details: PBMCs, read-out: Ratio CC50/EC50
Method in brief: (§4)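 Human PBMCs infected with a clinical HIV-1 isolate, with AZT as positive control. EC50 and CC50 reported as mean ± SD of three replicates; selectivity index = CC50/EC50.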

[13] = Selectivity index, ratio of CC50 for C-33-A cells to EC90 for inhibition of HPV-18 DNA amplification in C-33-A cells
Method in brief: (§5)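 Ratio CC50/EC90. CC50 is from CellTiter-Glo cytotoxicity in C33A cells. EC90 is from NanoLuc luciferase readout of HPV-16 or -18 ori-plasmid replication in C33A cells cotransfected with type-matched E1/E2 vectors.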

[14] = Inhibition of HPV-16 DNA amplification in C-33-A cells incubated for 48 hrs by luciferase reporter gene assay; assay type: functional, cell-based, Human papillomavirus 16; method in brief: as §3
[15] = Cytotoxicity in HFF cells incubated for 7 days by CellTiter-Glo assay; assay type: cell-based; details: human, HFF cells; time 7 day
[16] = Selectivity index, ratio of CC50 for C-33-A cells to EC90 for inhibition of HPV-16 DNA amplification in C-33-A cells; method in brief: as §5
[17] = Selectivity index, ratio of CC50 for C-33-A cells to EC90 for inhibition of HPV-11 DNA amplification in C-33-A cells
[18] = Cytotoxicity in human C-33-A cells by CellTiter-Glo reagent assay; assay type: cell-based; details: C-33-A cells; method in brief: as §3
[19] = Selectivity index, ratio of CC50 for C-33-A cells to EC50 for inhibition of HPV-18 DNA amplification in C-33-A cells
Method in brief: (§6)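 Ratio CC50/EC50. CC50 is from CellTiter-Glo in C33A cells. EC50 is from NanoLuc luciferase readout of HPV ori-plasmid replication in C33A cells cotransfected with type-matched E1/E2 vectors.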

[20] = Selectivity index, ratio of CC50 for HFF to EC50 for inhibition of HSV2 replication in HFF cells; assay type: toxicity, cell-based; details: human, HFF cells; read-out: Ratio CC50/EC50
[21] = Selectivity index, ratio of CC50 for C-33-A cells to EC50 for inhibition of HPV-11 DNA amplification in C-33-A cells; method in brief: as §6
[22] = Inhibition of HPV-18 DNA amplification in C-33-A cells incubated for 48 hrs by luciferase reporter gene assay; assay type: functional, cell-based, human papillomavirus 18; method in brief: as §3
[23] = Selectivity index, ratio of CC50 for HEK293 cells to EC50 for inhibition of HPV-11 DNA amplification in HEK293 cells; method in brief: as §2
HEK293 = test: Cytotoxicity in HEK293 cells by CellTiter-Glo assay; details: human, hek293
[24] = Selectivity index, ratio of CC50 for C-33-A cells to EC50 for inhibition of HPV-16 DNA amplification in C-33-A cells; method in brief: as §6
[25] = Cytotoxicity in human PBMC cells; assay type: cell-based; details: pbmc; method in brief: as §4
[26] = Inhibition of HPV-11 DNA amplification in HEK293 cells incubated for 48 hrs by qPCR analysis; assay type: functional, cell-based, human papillomavirus 11
Method in brief: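 HEK-293 cells cotransfected with an HPV-11 origin-containing plasmid and HPV-11 E1 and E2 expression vectors, then exposed to drug dilutions and incubated. Ori-plasmid amplification is measured by quantitative real-time PCR and EC50 is calculated. At least three independent experiments.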

[27] = Cytotoxicity in HEK293 cells by CellTiter-Glo assay; details: human, HEK293 cells
[28] = human papillomavirus 11, C-33-A, 48 h
[29] = Human papillomavirus 16, C-33-A, 48 h
[30] = human papillomavirus 18, C-33-A, 48 h

For Nc1nc2c(ncn2CCOCP(=O)(O)O)c(=O)[nH]1 [GS-438], the Drug uptake [1] was “Active” and the Drug uptake [2] was “Active”.
CCCCCCCCCCCCCCCCCCOCCOP(=O)(COCCn1cnc2c(=O)[nH]c(N)nc21)OCc1ccccc1 (stereo in doubt; form 1) gave a Stability [3] of 83%.
With CCCCCCCCCCCCCCCCCCOCCOP(=O)(COCCn1cnc2c(=O)[nH]c(N)nc21)OCc1ccccc1 (centres undefined) the Drug uptake ([1]; TDE = time-dependent effect) was “Tde”, the Drug metabolism [4] was “Tde” and the Drug uptake [5] was “Metabolite_Detected”. The Drug uptake [6] was “Metabolite_Detected”.
In the case of CCCCCCCCCCCCCCCCCCOCCOP(=O)(COCCn1cnc2c(=O)[nH]c(N)nc21)OCc1ccccc1 (stereo in doubt; form 3), the EC50 [7] is reported as 32 nM, the “Ratio CC50/EC50” value [8] is reported as 120 and the EC50 [9] is reported as 3 nM. For the same compound, the EC50 [10] was 690 nM, the EC50 ([11]; c-33-a) was 710 nM and the EC90 ([11]; time 48 hrs) was 2500 nM. The selectivity ratio [12] was 16.3, the Ratio [13] was >7 and the EC50 ([14]; c-33-a) was 220 nM. The EC90 ([14]; time 48 hrs) was 1500 nM, the CC50 at 168 h [15] was 6100 nM and the Ratio [16] was >7. For the same compound, the Ratio [17] was >4, the CC50 [18] was > 10000 nM and the “Ratio CC50/EC50” value [19] was >37. The selectivity ratio [20] was 190, the “Ratio CC50/EC50” value [21] was >14 and the EC50 ([22]; c-33-a) was 270 nM. The EC90 ([22]; time 48 hrs) was 1400 nM, the “Ratio CC50/EC50” value [23] was 170 and the CC50 (HEK293) was 83000 nM. For the same compound, the “Ratio CC50/EC50” value [24] was >45, the CC50 [25] was 40 nM and the EC50 [26] was 500 nM.
CCCCCCCCCCCCCCCCCCOCCOP(=O)(COCCn1cnc2c(=O)[nH]c(N)nc21)Oc1ccccc1 (centres undefined) showed an EC50 [10] of 5200 nM, an EC50 [11, 28] of 100 nM and an EC90 [11, 28] of 610 nM. It also gave a Ratio [13] of 210, an EC50 [14, 29] of 90 nM and an EC90 [14, 29] of 490 nM. It also gave a Ratio [16] of 120, a Ratio [17] of 80 and a CC50 [18] of 49000 nM. The “Ratio CC50/EC50” value [19] was 980, the “Ratio CC50/EC50” value [21] was 490 and the EC50 [22, 30] was 60 nM. For the same compound, the EC90 [22, 30] was 280 nM, the “Ratio CC50/EC50” value [24] was 670 and the EC50 [26] was 9500 nM.
With Nc1ccn(C[C@@H](CO)OCP(=O)(O)O)c(=O)n1.O.O [CIDOFOVIR] the “Ratio CC50/EC50” value [8] was >2, the EC50 [10] was 150000 nM and the EC50 [11, 28] was > 300000 nM. For the same compound, the EC90 [11, 28] was > 300000 nM, the Ratio [13] was 1 and the EC50 [14, 29] was 220000 nM. For the same compound, the EC90 [14, 29] was > 300000 nM, the Ratio [16] was 1 and the Ratio [17] was 1. The CC50 [18] was > 300000 nM, the “Ratio CC50/EC50” value [19] was >1 and the “Ratio CC50/EC50” value [21] was 1. For the same compound, the EC50 [22, 30] was 260000 nM, the EC90 [22, 30] was > 300000 nM and the “Ratio CC50/EC50” value [23] was >2. For the same compound, the CC50 [27] was > 300000 nM, the “Ratio CC50/EC50” value [24] was >1 and the EC50 [26] was 150000 nM.
